Only some compounds are listed: those with a hit (about 2.5% of all), similar ones and a draw of the others.
HGIII-sPLA2 inh = human group III sPLA2 inhibitors, primary screen, biochemical, QFRET, BODIPY PC-A2 liposome substrate; QFRET BODIPY PC-A2 liposome hydrolysis, fluorescence; inhibition, % at 12.2 µM; hit rate 0.56% among 370,000; AID 743126, 2013;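 active = inhibition above mean plus 3 SD of compounds lying within the high and low control bounds, cut at about 19% in these data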;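 also: 0% = median of test compound wells and 100% = no enzyme DMSO wells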
Exocytosis inh = LAMP-1 surface exposure blockers, TALL-104 cells – cell-based, flow cytometry, MLPCN library, primary screen | AID 651702, 2012 | inhibition, % at 10 µM | hit rate 0.66% among 360,000 | TALL-104 LAMP-1 surface exposure; cells stimulated with thapsigargin and PMA;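 active = inhibition above about 55%, limit read from the data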
NTR1 ag = agonists of human NTR1, primary screen, imaging, U2OS cells, beta-arrestin-GFP, high content | hit rate 0.17% among 330,000 | NTR1-U2OS beta-arrestin-GFP spot imaging, agonist mode | activation, % at 20 µM;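 active = activation at or above 40% of the spot to cytoplasm intensity ratio, with at least 20 cells analyzed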;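 also: 0% = DMSO without peptide and 100% = 100 nM NTR1 peptide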
MC4R antagonist = MC4R antagonists of cAMP signaling, primary screen, cell-based, TR-FRET, antagonist arm of biased-ligand search. Melanocortin receptor 4 (Homo sapiens), P32245. hit rate 0.48% among 360,000. inhibition, % at 6.5 µM. MC4R-expressing cells, MTII-stimulated cAMP, LANCE TR-FRET;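 active = inhibition above its plate's cutoff, the mean of tested wells on that plate plus 3 SD, cut at about 29% in these data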;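 also: 0% = Melanotan II alone and 100% = Melanotan II plus saturating MCL0020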
Target sequence (P32245 whole entry, looked up): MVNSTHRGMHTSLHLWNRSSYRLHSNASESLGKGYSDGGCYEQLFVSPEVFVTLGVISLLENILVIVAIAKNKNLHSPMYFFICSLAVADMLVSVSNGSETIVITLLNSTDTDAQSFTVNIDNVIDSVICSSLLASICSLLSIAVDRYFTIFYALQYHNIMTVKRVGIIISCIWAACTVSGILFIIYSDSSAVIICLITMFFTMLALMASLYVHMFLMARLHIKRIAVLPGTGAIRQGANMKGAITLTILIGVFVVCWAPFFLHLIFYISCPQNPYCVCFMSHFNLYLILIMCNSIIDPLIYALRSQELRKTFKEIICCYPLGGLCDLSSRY
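system = U2OS cells with stable human MC4R expression | also added = Melanotan II challenge after compound preincubation | dosing = one concentration, 6.5 µM nominal | incubation = compound 30 min, challenge 1 h, detection 1 h | measured by = TR-FRET with Eu-cAMP and labeled anti-cAMP, 671 nm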
Bfl-1 A1 inh = caspase 3/7 activation in MEF A1-2A-BIM cells, primary screen, A1 inhibitor project, cell-based, luminescence, HTS | hit rate 0.066% among 330,000 | Caspase-Glo 3/7 luminescence, 3 h; percent of clofoctol response, vehicle zero | AID 2462, 2010 | caspase activation, % (test concentration not listed);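 active = over half of replicate activation scores above 10%, or exactly half above 10 with the replicate mean above 10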
MC4R ag barr = MC4R agonists recruiting beta-arrestin, primary screen, cell-based, luminescence, agonist arm of biased-ligand search. U2OS MC4R beta-arrestin complementation; percent of melanotan II response, DMSO zero. activation, % at 8.9 µM. hit rate 0.98% among 360,000. AID 540308, 2011;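 active = activation above a per-plate cutoff, the mean activation of sample wells on that plate plus 3 SD, cut at about 8% in these data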
MC4R barr conf = MC4R beta-arrestin agonists, retest, confirmation, cell-based, luminescence, U2OS. shares compounds with MC4R ag barr. U2OS MC4R beta-arrestin recruitment; scaled DMSO 0%, Melanotan II 100%. activation, % at 8.9 µM. AID 602192, 2012. hit rate 31% among 2,400;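 active = mean activation across replicates above the hit cutoff set in the earlier primary screen, cut at about 8% in these data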
MOR-DOR barr ag = agonists of MOR-DOR heterodimerization, counter-screen for MC4R biased agonist project, cell-based, luminescence; hit rate 5.8% among 2,400; shares compounds with MC4R ag barr; activation, % at 9.2 µM; U2OS PathHunter beta-arrestin, beta-gal luminescence; percent of deltorphin B response, DMSO zero;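 active = mean activation across replicates exceeds the hit threshold derived in the earlier primary screen, cut at about 18% in these data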;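 also: 100% = deltorphin B at 0.9 µM final and 0% = DMSO alone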
An asterisk follows results filed as active; . = not tested or not shown.

SMILES	HGIII-sPLA2 inh	Exocytosis inh	NTR1 ag	MC4R antagonist	Bfl-1 A1 inh	MC4R ag barr	MC4R barr conf	MOR-DOR barr ag
CC(=O)c1c(C)[nH]c(C(=O)CSc2ncnc3sc(-c4ccccc4)cc23)c1C	-8	7	7	15	0	25*	16*	4
O=C(COC(=O)c1ccc2[nH]c3c(c2c1)CCCC3)Nc1ccc(Cl)cc1Cl	-2	1	13	15	0	18*	10*	3
Cc1nc2c3ccccc3nc(SCC(=O)c3ccc(Cl)cc3)n2n1	-31	-3	17	-1	1	11*	14*	5
Cc1onc(-c2c(Cl)cccc2Cl)c1C(=O)NCc1ccccn1	4	0	-1	1	0	-3	.	.
COc1ccc(NC(=O)CSc2ccc(-c3cccs3)nn2)c(OC)c1	-3	3	1	-2	1	14*	0	2
O=C(Nc1ccc2oc(-c3cccc(F)c3)nc2c1)c1ccccc1F	3	-3	3	7	1	27*	16*	4
O=C(Nc1ccc2nn(-c3ccccc3)nc2c1)c1cccs1	-8	8	3	11	0	10*	1	3
COc1ccccc1NC(=O)NNC(=O)c1ccc2ccccc2c1	-3	-3	0	11	0	-4	.	.
CC1(c2nnc(-c3ccccc3)o2)CC(c2cccnc2)=NO1 (stereo unspecified)	6	-3	-4	2	0	-1	.	.
Clc1ccc(Cn2cc(/C=N/n3cnnc3)c3ccccc32)c(Cl)c1	-2	1	34	14	0	16*	11*	8
CC1(C)CC(NC(=S)NC(=O)c2cc(Br)ccc2Cl)CC(C)(C)N1	7	0	2	-1	-2	0	.	.
CCCCc1nc2sc3c(SCC(=O)NCc4ccco4)ncnc3c2c2c1CCC2	-2	-1	3	16	1	14*	2	4
COc1ccc(NC(=O)c2cc([N+](=O)[O-])ccc2NC(=O)CNCc2ccccn2)c(OC)c1	7	8	-2	2	1	13*	13*	6
CNC(=S)N/N=C/c1c(C(=O)OC)cnn1-c1ccc(F)cc1F	14	-16	-1	2	1	0	.	.
COCCCNC(=O)c1c(NC(=O)C2COc3ccccc3O2)sc2c1CCCC2 (stereo unspecified)	5	5	1	5	-2	11*	1	3
Cc1ccc(-c2cc(C(=O)NN=Cc3ccc(N(C)C)cc3)[nH]n2)cc1C	2	.	.	.	.	.	.	.
CC(=O)c1cccc(Nc2nc(-c3sc(N)nc3C)cs2)c1	-4	16	0	-4	0	0	.	.
CC(C)(C)[C@@H]1/C(=C/C2CC2)N2C(=O)C[C@@H](c3ccccc3)N=C2N1Cc1ccc2c(c1)OCO2	6	.	.	.	.	.	.	.
Cc1ccc2c(c1)C(CS(=O)(=O)NCc1ccc(F)cc1)NC2 (stereo unspecified)	-2	.	.	.	.	.	.	.
CC(COc1ccccc1C#N)CN1CCC(C(O)(c2ccccc2)c2ccccc2)CC1 (stereo unspecified)	-20	.	.	.	.	.	.	.
CCOC(=O)c1ccc(NC(=O)Cn2cc3c(n2)CCC(C)C3)cc1 (stereo unspecified)	3	-3	1	3	-1	13*	2	5

Assay outcomes (PubChem)
